Experimental findings from ChEMBL document CHEMBL1138807, “4,5-dihydro-1H-pyrazole derivatives with inhibitory nNOS activity in rat brain: synthesis and structure-activity relationships” (J Med Chem, 2004) are described below.

Usually inhibition stands for the relative decrease from the control value, in per cent.

Assay [1] deals with Kynurenine 3-monooxygenase (Rattus norvegicus) (UniProt O88867). In words: Percent kynurenine 3-hydroxylase activity determined by the conversion of L-kynurenine to 3-hydroxykynurenine in rat striatum at 1 mM concentration of compound (value is mean +/- SEM). Format: tissue-based. An outline of the steps: (§1)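 Enzyme source: rat striatal pellet (sucrose homogenate, 10000g), resuspended in 0.14 M KCl, 20 mM phosphate, pH 7. Incubation in 0.1 M phosphate, 4 mM MgCl2, 100 µM L-kynurenine with NADPH; compound 1 mM final in DMSO; 37 °C, 60 min. Stopped with cold perchloric acid. 3-Hydroxykynurenine measured by HPLC with electrochemical detection against a DHBA internal standard; activity expressed as nmol/h/g wet brain.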
Chain of Kynurenine 3-monooxygenase (Rattus norvegicus) (O88867 whole entry, looked up): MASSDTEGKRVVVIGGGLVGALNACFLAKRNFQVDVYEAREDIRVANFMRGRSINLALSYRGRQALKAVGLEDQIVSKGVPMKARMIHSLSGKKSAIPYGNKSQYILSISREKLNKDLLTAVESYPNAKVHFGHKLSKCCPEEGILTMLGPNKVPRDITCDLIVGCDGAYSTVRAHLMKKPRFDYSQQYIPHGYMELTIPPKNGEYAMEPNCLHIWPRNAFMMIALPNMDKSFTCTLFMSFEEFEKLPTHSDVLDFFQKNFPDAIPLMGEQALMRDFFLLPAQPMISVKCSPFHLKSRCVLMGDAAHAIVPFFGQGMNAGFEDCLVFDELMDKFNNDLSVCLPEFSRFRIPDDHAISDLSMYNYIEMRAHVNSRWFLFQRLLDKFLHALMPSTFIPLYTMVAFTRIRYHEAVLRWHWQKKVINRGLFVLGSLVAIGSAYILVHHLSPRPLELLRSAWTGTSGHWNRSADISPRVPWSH

Assay [2] has as its target Nitric oxide synthase 1 (Rattus norvegicus) (UniProt P29476). The experiment in a line: Percent inhibition towards rat striatal neuronal nitric oxide synthase (nNOs) at 1 mM concentration (value is mean +/- SEM). The gist of the method: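 Rat striatal crude homogenate (two striata homogenized in Tris buffer with protease inhibitors, pH 7.6; 1000g supernatant). Conversion of L-[3H]-arginine to L-[3H]-citrulline in 25 mM Tris, 30 µM H4-biopterin, 10 µM FAD, 0.1 mM CaCl2, 10 µM L-arginine plus 50 nM tracer. Started with 0.75 mM NADPH; compound 1 mM final in DMSO; 37 °C, 30 min. Citrulline separated on Dowex-50W and counted by scintillation. Blank omits NADPH. Three experiments in triplicate, four rat striata each.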

Assay [3] deals with Kynurenine 3-monooxygenase (Rattus norvegicus) (UniProt O88867). The experiment in a line: Inhibitory activity against kynurenine 3-hydroxylase at 1 mM concentration. The gist of the method: as §1

Chain of Nitric oxide synthase 1 (Rattus norvegicus) (P29476 whole entry): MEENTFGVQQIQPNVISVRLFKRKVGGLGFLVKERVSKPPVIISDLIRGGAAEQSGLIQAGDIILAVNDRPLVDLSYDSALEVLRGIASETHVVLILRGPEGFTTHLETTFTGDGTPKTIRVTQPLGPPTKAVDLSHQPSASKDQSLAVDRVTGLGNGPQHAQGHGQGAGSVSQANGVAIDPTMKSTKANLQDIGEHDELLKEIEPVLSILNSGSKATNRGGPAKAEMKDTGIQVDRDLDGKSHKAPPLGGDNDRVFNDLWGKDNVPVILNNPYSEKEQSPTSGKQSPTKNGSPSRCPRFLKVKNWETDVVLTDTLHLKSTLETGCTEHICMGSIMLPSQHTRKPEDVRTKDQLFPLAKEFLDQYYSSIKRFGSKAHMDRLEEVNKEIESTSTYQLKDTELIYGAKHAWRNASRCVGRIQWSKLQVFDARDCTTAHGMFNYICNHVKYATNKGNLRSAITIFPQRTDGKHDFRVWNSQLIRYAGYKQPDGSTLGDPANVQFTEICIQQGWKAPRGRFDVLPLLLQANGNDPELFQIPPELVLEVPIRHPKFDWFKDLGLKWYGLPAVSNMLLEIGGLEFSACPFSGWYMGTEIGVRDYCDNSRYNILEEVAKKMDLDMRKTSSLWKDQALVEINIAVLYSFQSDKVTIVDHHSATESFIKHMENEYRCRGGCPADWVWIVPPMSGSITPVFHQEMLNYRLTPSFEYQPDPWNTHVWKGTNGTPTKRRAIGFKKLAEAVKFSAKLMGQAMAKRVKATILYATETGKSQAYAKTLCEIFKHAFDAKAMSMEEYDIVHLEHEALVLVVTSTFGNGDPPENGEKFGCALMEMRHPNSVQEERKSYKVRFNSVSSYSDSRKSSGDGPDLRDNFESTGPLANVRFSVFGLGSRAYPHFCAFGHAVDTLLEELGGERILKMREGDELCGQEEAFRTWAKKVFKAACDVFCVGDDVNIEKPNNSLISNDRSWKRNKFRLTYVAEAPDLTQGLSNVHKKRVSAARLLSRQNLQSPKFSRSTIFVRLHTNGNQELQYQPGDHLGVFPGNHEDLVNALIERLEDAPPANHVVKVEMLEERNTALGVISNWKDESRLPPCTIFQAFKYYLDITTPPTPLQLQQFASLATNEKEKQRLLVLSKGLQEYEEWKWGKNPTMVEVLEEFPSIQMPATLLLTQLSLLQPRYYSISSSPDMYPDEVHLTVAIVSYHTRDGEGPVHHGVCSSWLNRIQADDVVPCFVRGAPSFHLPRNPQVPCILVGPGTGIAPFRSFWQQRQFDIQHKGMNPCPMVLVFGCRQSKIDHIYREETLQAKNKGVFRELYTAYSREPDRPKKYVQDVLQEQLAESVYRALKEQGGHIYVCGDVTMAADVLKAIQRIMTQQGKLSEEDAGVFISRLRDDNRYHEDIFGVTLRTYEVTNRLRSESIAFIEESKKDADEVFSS

Turning to `Nc1ccc(Cl)cc1C1=NN(C(=O)c2ccccc2)CC1`, in assay [1], the Activity was found to be 106%. In addition, the inhibition in assay [2] came out at 61.1%.

As for `COc1ccc(N)c(C2=NN(C(=O)C3CCCCC3)CC2)c1`, the Activity in assay [1] worked out at 87.4%. The inhibition in assay [2] is 62.2%.

As to `COc1ccc(N)c(C2=NN(C(=O)C3CCC3)CC2)c1`, the Activity in assay [1] was determined as 96.5%. In assay [2], this molecule registered an inhibition of 38.3%.

The molecule `CCC(=O)N1CCC(c2cc(Cl)ccc2N)=N1` displayed an Activity in assay [1] of 97.7%. In assay [2], this molecule came in with an inhibition of 46.1%.

As to `CC(=O)N1CCC(c2ccccc2N)=N1`, the inhibition in assay [3] is 22.1%; in assay [2], 33.7%. The Activity in assay [1] is 77.8%.

`Nc1ccc(Cl)cc1C1=NN(C(=O)C2CC2)CC1` returned an Activity in assay [1] of 98.1%. The molecule also came in with an inhibition in assay [2] of 70.2%.

As to `COc1ccc(N)c(C2=NN(C(C)=O)CC2)c1`, the Activity in assay [1] amounted to 98.8%. Besides, in assay [2], the inhibition stood at 38%.

In assay [1], `COc1ccc(N)c(C2=NN(C(=O)C3CCCC3)CC2)c1` came in with an Activity of 105%. The inhibition in assay [2] was 49.9%.

`COc1ccc(N)c(C2=NN(C(=O)c3ccccc3)CC2)c1`: in assay [2], the inhibition is 58.9%.

In turn, `CCCCC(=O)N1CCC(c2cc(OC)ccc2N)=N1` gave an Activity in assay [1] of 120%. Moreover, the inhibition in assay [2] was 49.8%.

`CC(=O)N1CCC(c2cc(Cl)ccc2N)=N1`: the Activity in assay [1] stood at 111%. In assay [2], this molecule came in with an inhibition of 47.6%.

For the molecule `CCCC(=O)NC(CC(=O)c1cc(OC)ccc1N)C(=O)O` (stereo not drawn), the Activity in assay [1] is 88.7%. In assay [2], the inhibition turned out to be 45%.

In the case of `COc1ccc(N)c(C2=NN(C(=O)C3CC3)CC2)c1`, the Activity in assay [1] is 123%. The molecule also gave an inhibition in assay [2] of 62.2%.

Molecule `Nc1ccccc1C1=NN(C(=O)C2CC2)CC1` showed an Activity in assay [1] of 86.9%. In assay [2], this molecule returned an inhibition of 38.8%.

The molecule `CCCC(=O)N1CCC(c2ccccc2N)=N1` showed an Activity in assay [1] of 85%. Besides, the inhibition in assay [2] came to 52.4%.

In assay [1], `CCC(=O)N1CCC(c2ccccc2N)=N1` registered an Activity of 85.2%. The same molecule yielded an inhibition in assay [2] of 36.5%.

For the molecule `COc1ccc(N)c(C(=O)CC(NC(C)=O)C(=O)O)c1` (stereo not drawn), the Activity in assay [1] came to 101%. Besides, the inhibition in assay [2] is 68.5%.

For `CCCC(=O)N1CCC(c2cc(OC)ccc2N)=N1`, the Activity in assay [1] turned out to be 96.4%. In assay [2], this molecule had an inhibition of 34.7%.

Regarding `CCCC(=O)N1CCC(c2cc(Cl)ccc2N)=N1`, the Activity in assay [1] came to 97.7%. In assay [2], this molecule came in with an inhibition of 34.4%.

Molecule `Nc1ccccc1C1=NN(C(=O)c2ccccc2)CC1` gave an Activity in assay [1] of 82.5%. In assay [2], this molecule had an inhibition of 57%.

As to `CCC(=O)N1CCC(c2cc(OC)ccc2N)=N1`, the inhibition in assay [3] turned out to be 18.9%; in assay [2] it was 53.3%. Also, the Activity in assay [1] worked out at 81.1%.
